CASP6 VEID inh: caspase-6 (human) enzyme inhibition; P55212; purified caspase-6, Z-VEID-R110 cleavage fluorescence; inhibition, % at 12.5 µM; 350,000 compounds, 0.53% hits;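 active means mean inhibition across replicates at least about 35%, with every replicate also reaching that limit, limit read from the data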;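 further: 0% = median of neutral control wells and 100% = no fluorescence left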
MBD2 inh: MBD2-methylated oligo binding inhibition | TR-FRET, MBD2 binding to methylated oligonucleotide | 370,000 compounds, 0.31% hits | inhibition, % at 4.4 µM | AID 686964; in the data active means inhibition above about 13%
TDP2 absorb: blocks human TDP2 phosphodiesterase activity; recombinant TDP2, T5PNP hydrolysis, p-nitrophenol absorbance 415 nm; inhibition, % at 12.8 µM; 370,000 compounds, 0.34% hits; AID 720702;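 active means inhibition above the mean of all tested compounds plus 3 SD, set per campaign, cut at about 25% in these data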;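 further: 0% = DMSO with enzyme and 100% = buffer with substrate but no TDP2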
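Incubation: 2 h at 37 °C; Test system: recombinant human TDP2; Quantity: enzyme 120 nM; Read-out basis: percent inhibition; Medium: 50 mM Tris-HCl pH 7.5 with Mg2+, KCl, DTT, BSA; Repeats: single replicate; Compound: 12.8 µM single point, 1% DMSO; Signal: epi absorbance; Reagent: 5 mM T5PNP chromogenic substrate; Benchmarks: no-enzyme high, DMSO-plus-enzyme low.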
NSD2 inh: NSD2 (human) methyltransferase inhibition | O96028 | NSD2 peptide methylation, AlphaScreen, 120 min | inhibition, % at 12.5 µM | 310,000 compounds, 0.54% hits; in the data active means inhibition above about 50%
LEDGF integ inh: blocks HIV-1 LEDGF/p75-dependent DNA integration; TR-FRET IN-LEDGF/p75 DNA integration, Eu/Cy5; inhibition, % at 3.7 µM; 370,000 compounds, 0.64% hits; AID 743269;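 active means inhibition above the screen-wide mean plus 3 SD, cut at about 13% in these data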;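 further: signal is the Cy5 over europium emission ratio at 671 and 618 nm; 0% = plate median of compound wells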
UHRF1 binding: UHRF1 methyl-DNA binding inhibition; Q96T88; UHRF1 binding to methylated oligo, TR-FRET; inhibition, % at 4.4 µM; 370,000 compounds, 0.75% hits; AID 687016; in the data active means inhibition above about 21%;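 further: UHRF1 SRA domain binding a hemimethylated CpG hairpin DNA probe; 0% = median of test compound wells and 100% = reference inhibitor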
Numbers without * were called inactive; · = not tested or not shown. Compounds with a hit are over-represented: about 1.9% of the library has one in this group of screens.

SMILES	CASP6 VEID inh	MBD2 inh	TDP2 absorb	NSD2 inh	LEDGF integ inh	UHRF1 binding
O=C(NCc1ccco1)c1ccc(C(=O)NCc2ccco2)cc1	40*	3	3	-1	-2	2
O=C(CNC(=O)c1ccc(-c2ccccc2)cc1)OCc1ccc(Br)cc1	-1	6	-3	-2	3	26*
CC1CC(C)CN(C(=O)COC(=O)c2ccc(N3CCCC3=O)cc2)C1 (stereo not drawn)	2	-6	-4	-3	0	-2
COc1ccc(OCCSc2nc3ccccc3n2CCC(=O)O)cc1	-2	-1	7	1	1	-4
CCOC(=O)c1ccc(NC(=O)c2cc3ccccc3o2)cc1	·	3	2	-3	1	26*
Brc1ccc(CSc2nnc3ccccn23)cc1	2	7	3	0	0	33*
Cc1cnc(NC(=O)c2ccc3c(c2)OCCO3)s1	36*	-1	6	0	2	0
CCCSc1nc2cc(C)c(C)cc2n1CC(C)O (stereo not drawn)	3	6	9	3	1	22*
Cc1ccc(/C(N)=N/OC(=O)c2ccc3ccccc3c2)cc1	55*	1	-9	-1	5	2
C/C(=N\NC(=O)Cc1csc(N2CCOCC2)n1)c1ccccc1	·	6	1	0	2	-5
Oc1ccc(N=Cc2ccc(-c3cccs3)s2)cc1	·	-5	9	·	47*	11
CC(C)Cc1nnc(NC(=O)CCS(=O)(=O)c2ccc(Cl)cc2)s1	0	11	8	-2	4	24*
O=C(c1ccc(F)cc1)C1CCN(C(=O)c2ccncc2)CC1	·	-6	7	-2	0	80*
C/C=C/c1cnc2c(c1)C(=O)N([C@@H](C)CO)C[C@@H](C)[C@@H](CN(C)Cc1ccc(F)cc1)O2	2	·	·	·	·	·
COc1ccc2[nH]c3nc(SC(C)C)nnc3c2c1	·	-4	0	0	0	54*
Cc1ccc(C(C)C)cc1OCC(=O)Nc1nnc(C2CC2)s1	0	4	9	0	1	27*
O=C(C[C@H]1C[C@H]2c3cc(NC(=O)c4cccnc4)ccc3O[C@H]2[C@H](CO)O1)NCc1cccnc1	-5	·	·	·	·	·
CCNC(=S)N/N=C/c1c(Cl)cccc1Cl	1	-3	-5	-1	-3	-3
Nc1nc(-c2cc(O)ccc2[N+](=O)[O-])cc(-c2ccccc2)c1[N+](=O)[O-]	47*	-1	0	-1	2	10
CC[C@H](C)/C=C(C)/C=C/c1cc2c(cn1)C(=O)[C@@](C)(OC(C)=O)C(O)=C2Cl	51*	1	-3	·	3	0
O=C(O)c1ccccc1C(=O)c1cccs1	·	8	-1	8	1	24*
CN(CC(=O)Nc1cccc(F)c1)C(=O)c1cn(-c2ccccc2)nc1-c1ccccc1	-2	4	2	1	-2	24*
O=C(O)c1ccccc1NS(=O)(=O)c1ccc(NNC(=S)Nc2ccc(OC(F)F)cc2)c([N+](=O)[O-])c1	19	-1	5	110*	10	-5
CCN(CC)c1ccc(-c2nnc(SCC(=O)N(CCOC)c3c(N)n(CC(C)C)c(=O)[nH]c3=O)o2)cc1	1	1	1	-7	-1	80*
CN1CCCN(S(=O)(=O)c2ccc(Cl)c(Cl)c2)CC1	-9	8	1	11	0	6
SMILES	CASP6 VEID inh	MBD2 inh	TDP2 absorb	NSD2 inh	LEDGF integ inh	UHRF1 binding
O=C(NCc1ccccc1)c1ccc2nc(-c3ccco3)c(-c3ccco3)nc2c1	·	-10	19	·	27*	-4
CCCc1cc(=O)[nH]c(SCC(=O)NC2(C#N)CCCCC2)n1	-1	11	-10	2	1	27*
CCCc1nc2ccc(C(=O)OC)cn2c1Cc1ccc(C)cc1	7	10	-1	·	6	22*
CCCNC(=O)N1CC2(CN(CC3CC3)C2)c2c([nH]c3cc(OC)ccc23)[C@H]1CO	-2	·	·	·	·	·
COc1ccc(CNC(=O)C[C@@H]2C[C@@H]3c4cc(NS(C)(=O)=O)ccc4O[C@@H]3[C@@H](CO)O2)cc1	1	·	·	·	·	·
CCOC(=O)c1cc(-c2ccccc2)nn1CCC#N	-1	1	-2	-6	-1	44*
N#CCC(=O)Nc1ccc(C(=O)Nc2cccc(S(=O)(=O)N3CCCC3)c2)cc1	1	2	2	1	1	69*
CN(C)CC(=O)N[C@H]1CC[C@H](CCNC(=O)C2CCCCC2)O[C@@H]1CO	-1	·	·	·	·	·
CC1CCCC(C)N1C(=O)C1CCCCC1 (stereo not drawn)	59*	1	8	·	1	0
Cc1ccc(S(=O)(=O)N[C@@H]2C=C[C@@H](CC(=O)NCCCN(C)C)O[C@@H]2CO)cc1	-1	·	·	·	·	·
C[C@@H]1CCCCO[C@@H](CN(C)Cc2ccncc2)[C@H](C)CN([C@@H](C)CO)C(=O)c2cc(NC(=O)c3ccccc3)ccc2O1	-2	·	·	·	·	·
COc1ccc(C(NC(=O)C2CCN(CCOc3ccccc3)CC2)c2ccccn2)cc1 (stereo not drawn)	1	-1	-3	-29	0	-2
COCCCNC(=O)C1CCN(C(=O)c2oc3cc4sc(N(C)C)nc4cc3c2C)CC1	0	-2	3	-4	-8	0
C[C@@H]1CCCCO[C@@H](CN(C)C(=O)CCC(F)(F)F)[C@@H](C)CN([C@@H](C)CO)C(=O)c2cc(NC(=O)NC3CCCCC3)ccc2O1	2	·	·	·	·	·
C/C(=N\NC(=O)CSc1nc2ccccc2o1)c1cccc(O)c1	3	1	-5	-1	-1	-1
COc1ccc(CCNC(=O)c2cc(-c3ccc(Cl)c(Cl)c3)oc2C)cc1	1	9	0	-1	5	22*
COC(=O)[C@H]1C[C@@]2(O)CN(S(=O)(=O)c3ccc(C)cc3)C[C@@]2(OC(=O)NCc2ccccc2)C[C@H]1C(=O)OC	-1	-4	3	·	4	1
C[C@@H]1CN([C@H](C)CO)C(=O)c2cc(C#CCN(C)C)cnc2O[C@@H]1CN(C)Cc1ccc(C(=O)O)cc1	1	·	·	·	·	·
COc1cc(C(=S)N2CCOCC2)ccc1OS(=O)(=O)c1ccc(Cl)cc1	-1	-1	-8	0	5	-1
CCOC(=O)c1c(C)[nH]c(C)c1S(=O)(=O)NCCN1CCN(c2cc(Cl)ccc2C)CC1	-2	2	-2	-1	-1	58*
Cc1cccc(NC(=S)N(CCN(C)C)C(C)c2cccnc2)c1 (stereo not drawn)	-6	-1	-15	-1	-2	7
CCCCC1CCC(c2nc(-c3ccccn3)no2)CC1 (stereo not drawn)	·	1	-6	-4	3	2

Screening results as filed in PubChem.
